Assay results taken from ChEMBL document CHEMBL3525900, “Pharmacokinetics, distribution, and metabolism of [14C]sunitinib in rats, monkeys, and humans” (Drug Metab Dispos, 2012).

Tests used:
Homo sapiens [1] = assay: Tmax as total radioactivity in human plasma at 50 mg, po administered as single dose measured up to 24 hrs by LC/MS/MS analysis; format: ADME, organism-based; design: dosed compound name [14C]Sunitinib; conditions: in vivo
Homo sapiens [2] = assay: AUC (0 to infinity) as total radioactivity in human plasma at 50 mg, po administered as single dose […] by LC/MS/MS analysis; format: ADME, organism-based; design: dose 50 mg, time infinity, route oral, dosed compound name [14C]Sunitinib; conditions: in vivo
Summary of the method: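 Open-label phase I study in 8 subjects given one 50 mg oral dose of [14C]sunitinib (100 µCi). Plasma total radioactivity was counted by scintillation on triplicate 0.25 mL aliquots. Sunitinib was quantified by LC-MS-MS. Noncompartmental analysis: Cmax read directly, terminal t½ = ln(2)/slope of the log-concentration regression, AUC by linear trapezoidal rule to the last detectable concentration.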

Cynomolgus monkey [3] = assay: Terminal half life as total radioactivity in male cynomolgus monkey plasma at 6 mg/kg, po administered as single dose by LC/MS/MS analysis; format: ADME, organism-based, Macaca fascicularis; design: dose 6 mg/kg, dosed compound name [14C]Sunitinib, route oral; conditions: in vivo
Homo sapiens [4] = assay: Total drug recovery in human at 50 mg, po administered as single dose during 0 to 504 hrs by liquid scintillation counting; format: ADME, organism-based; design: dosed compound name [14C]Sunitinib; conditions: in vivo
Cynomolgus monkey [5] = assay: Total drug recovery in female cynomolgus monkey at 6 mg/kg, po administered as single dose during 0 to 336 hrs by liquid scintillation counting; format: ADME, organism-based, Macaca fascicularis; design: dose 6 mg/kg, dosed compound name [14C]Sunitinib, route oral; conditions: in vivo
Adrenal [6] = assay: Drug concentration in male Lister Hooded pigmented rat adrenal assessed as radioactivity per gram of tissue at 20 mg/kg administered as single dose via gastric gavage measured after 24 hrs by autoradiographic analysis; format: ADME, organism-based; design: dose 20 mg/kg, dosed compound name [14C]Sunitinib; conditions: in vivo, po
Heart = assay: Drug concentration in male Lister Hooded pigmented rat heart assessed as radioactivity per gram of tissue at 20 mg/kg administered as single dose via gastric gavage measured after 24 hrs by autoradiographic analysis; format: ADME, organism-based; design: dose 20 mg/kg, dosed compound name [14C]Sunitinib; conditions: in vivo, po
Ovary [7] = assay: Drug concentration in female albino rat ovary assessed as radioactivity per gram of tissue at 20 mg/kg administered as single dose via gastric gavage measured after 3 hrs by autoradiographic analysis; format: ADME, organism-based, Female gonad; design: dose 20 mg/kg, dosed compound name [14C]Sunitinib; conditions: in vivo, po
Summary of the method: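 Sprague Dawley (albino) and Lister Hooded (pigmented) rats, ca 7-8 weeks old, 179-310 g, acclimated 7 days. Single gavage dose of [14C]sunitinib L-malate (15 mg freebase/kg, 100 µCi/kg). One male and one female killed by CO2 per time point: albino at 3, 6, 24, 72, 168 h; pigmented at 24, 72, 168, 336 h. Carcasses frozen in solid CO2/hexane, 30 µm sagittal sections freeze-dried. Tissue radioactivity read by quantitative whole-body autoradiography against regression of standards, mean background subtracted.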

[8] = Drug concentration in male Lister Hooded pigmented rat salivary gland assessed as radioactivity per gram of tissue at 20 mg/kg administered as single dose via gastric gavage measured after 24 hrs by autoradiographic analysis; format: ADME, organism-based; design: dose 20 mg/kg, dosed compound name [14C]Sunitinib; conditions: in vivo, po
Small intestine [9] = assay: Drug concentration in male Lister Hooded pigmented rat small intestine assessed as radioactivity per gram of tissue at 20 mg/kg administered as single dose via gastric gavage measured after 24 hrs by autoradiographic analysis; format: ADME, organism-based; design: dose 20 mg/kg, dosed compound name [14C]Sunitinib; conditions: in vivo, po
[10] = Drug concentration in male albino rat pituitary gland assessed as radioactivity per gram of tissue at 20 mg/kg administered as single dose via gastric gavage measured after 6 hrs by autoradiographic analysis; format: ADME, organism-based; design: dose 20 mg/kg, dosed compound name [14C]Sunitinib; conditions: in vivo, po
Large intestine [11] = assay: Drug concentration in male Lister Hooded pigmented rat large intestine assessed as radioactivity per gram of tissue at 20 mg/kg administered as single dose via gastric gavage measured after 168 hrs by autoradiographic analysis; format: ADME, organism-based; design: dose 20 mg/kg, dosed compound name [14C]Sunitinib; conditions: in vivo, po
Liver = assay: Drug concentration in male Lister Hooded pigmented rat liver assessed as radioactivity per gram of tissue at 20 mg/kg administered as single dose via gastric gavage measured after 168 hrs by autoradiographic analysis; format: ADME, organism-based; design: dose 20 mg/kg, dosed compound name [14C]Sunitinib; conditions: in vivo, po
Spinal cord = assay: Drug concentration in female albino rat spinal cord assessed as radioactivity per gram of tissue at 20 mg/kg administered as single dose via gastric gavage measured after 3 hrs by autoradiographic analysis; format: ADME, organism-based; design: dose 20 mg/kg, dosed compound name [14C]Sunitinib; conditions: in vivo, po
[12] = Drug concentration in female albino rat bladder assessed as radioactivity per gram of tissue at 20 mg/kg administered as single dose via gastric gavage measured after 6 hrs by autoradiographic analysis; format: ADME, organism-based, Urinary bladder; design: dose 20 mg/kg, dosed compound name [14C]Sunitinib; conditions: in vivo, po
Summary of the method: (§1)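 Sprague Dawley (albino) rats, ca 7-8 weeks old, received a single gastric-gavage dose of [14C]sunitinib L-malate at 20 mg/kg (15 mg freebase/kg, 100 µCi/kg). One animal per sex killed by CO2 at 3, 6, 24, 72 and 168 h, then frozen in CO2/hexane. 30 µm sagittal sections were cut and freeze-dried. Radioactivity per gram quantified by whole-body autoradiography using regression against standards. LOQ 0.04–0.06 µg freebase equiv/g.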

Large intestine [13] = assay: Drug concentration in female albino rat large intestine assessed as radioactivity per gram of tissue at 20 mg/kg administered as single dose via gastric gavage measured after 6 hrs by autoradiographic analysis; format: ADME, organism-based; design: dose 20 mg/kg, dosed compound name [14C]Sunitinib; conditions: in vivo, po
Summary of the method: (§2)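 Sprague Dawley albino rats, ca 7-8 weeks old, dosed once by gastric gavage with [14C]sunitinib L-malate (15 mg freebase/kg, 100 µCi/kg). One male and one female killed by CO2 at 3, 6, 24, 72 and 168 h. Carcasses frozen in solid CO2/hexane, embedded and cut into 30 µm sagittal sections, then freeze-dried. Radioactivity quantified by whole-body autoradiography against standards by regression, background subtracted.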

[14] = Drug concentration in male Lister Hooded pigmented rat eye assessed as radioactivity per gram of tissue at 20 mg/kg administered as single dose via gastric gavage measured after 336 hrs by autoradiographic analysis; format: ADME, organism-based; design: dose 20 mg/kg, dosed compound name [14C]Sunitinib; conditions: in vivo, po
Adrenal [15] = assay: Drug concentration in male Lister Hooded pigmented rat adrenal assessed as radioactivity per gram of tissue at 20 mg/kg administered as single dose via gastric gavage measured after 168 hrs by autoradiographic analysis; format: ADME, organism-based; design: dose 20 mg/kg, dosed compound name [14C]Sunitinib; conditions: in vivo, po
Blood = assay: Drug concentration in male Lister Hooded pigmented rat blood assessed as radioactivity per gram of tissue at 20 mg/kg administered as single dose via gastric gavage measured after 168 hrs by autoradiographic analysis; format: ADME, organism-based; design: dose 20 mg/kg, dosed compound name [14C]Sunitinib; conditions: in vivo, po
Zone of skin [16] = assay: Drug concentration in female albino rat abdomen skin assessed as radioactivity per gram of tissue at 20 mg/kg administered as single dose via gastric gavage measured after 168 hrs by autoradiographic analysis; format: ADME, organism-based; design: dose 20 mg/kg, dosed compound name [14C]Sunitinib; conditions: in vivo, po; summary of the method: as §1
Small intestine [17] = assay: Drug concentration in male albino rat small intestine assessed as radioactivity per gram of tissue at 20 mg/kg administered as single dose via gastric gavage measured after 24 hrs by autoradiographic analysis; format: ADME, organism-based; design: dose 20 mg/kg, dosed compound name [14C]Sunitinib; conditions: in vivo, po
Zone of skin [18] = assay: Drug concentration in female albino rat abdomen skin assessed as radioactivity per gram of tissue at 20 mg/kg administered as single dose via gastric gavage measured after 24 hrs by autoradiographic analysis; format: ADME, organism-based; design: dose 20 mg/kg, dosed compound name [14C]Sunitinib; conditions: in vivo, po; summary of the method: as §1
Kidney = assay: Drug concentration in female albino rat kidney assessed as radioactivity per gram of tissue at 20 mg/kg administered as single dose via gastric gavage measured after 24 hrs by autoradiographic analysis; format: ADME, organism-based; design: dose 20 mg/kg, dosed compound name [14C]Sunitinib; conditions: in vivo, po; summary of the method: as §2
Ovary [19] = assay: Drug concentration in female albino rat ovary assessed as radioactivity per gram of tissue at 20 mg/kg administered as single dose via gastric gavage measured after 72 hrs by autoradiographic analysis; format: ADME, organism-based, Female gonad; design: dose 20 mg/kg, dosed compound name [14C]Sunitinib; conditions: in vivo, po; summary of the method: as §2
[20] = Drug concentration in female Lister Hooded pigmented rat uveal tract assessed as radioactivity per gram of tissue at 20 mg/kg administered as single dose via gastric gavage measured after 336 hrs by autoradiographic analysis; format: ADME, organism-based; design: dose 20 mg/kg, dosed compound name [14C]Sunitinib; conditions: in vivo, po
Summary of the method: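 Lister Hooded (pigmented) rats, ca 7-8 weeks old, acclimated 7 days, given [14C]sunitinib L-malate by gastric gavage at 20 mg/kg (15 mg freebase/kg, 100 µCi/kg). One male and one female killed by CO2 at 24, 72, 168 and 336 h. Carcasses frozen in solid CO2/hexane and embedded in frozen cellulose. 30 µm sagittal cryosections were freeze-dried. Tissue radioactivity measured by quantitative whole-body autoradiography against calibration standards, with background subtracted.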

Tmax (Homo sapiens [1]): 8 h
AUC (Homo sapiens [2]): 2537.1 ng.Eq.hr/ml
beta t1/2 (Cynomolgus monkey [3]): 222 h
Radiolabel recovery (Homo sapiens [4]): 77%
Radiolabel recovery (Cynomolgus monkey [5]): 90.7%
Radiolabel recovery (Adrenal [6]): 4.3 ugequiv
Radiolabel recovery (Heart): 0.43 ugequiv
Radiolabel recovery (Ovary [7]): 10.92 ugequiv
Radiolabel recovery [8]: 3.52 ugequiv
Radiolabel recovery (Small intestine [9]): 0.82 ugequiv
Radiolabel recovery [10]: 22.94 ugequiv
Radiolabel recovery (Large intestine [11]): 0.06 ugequiv
Radiolabel recovery (Liver): 0.06 ugequiv
Radiolabel recovery (Spinal cord): 0.28 ugequiv
Radiolabel recovery [12]: 6.2 ugequiv
Radiolabel recovery (Large intestine [13]): 7.43 ugequiv
Radiolabel recovery [14]: 39.4 ugequiv
Radiolabel recovery (Adrenal [15]): 0.74 ugequiv
Radiolabel recovery (Blood): 0.06 ugequiv
Radiolabel recovery (Zone of skin [16]): 0.26 ugequiv
Radiolabel recovery (Small intestine [17]): 1.55 ugequiv
Radiolabel recovery (Zone of skin [18]): 4.16 ugequiv
Radiolabel recovery (Kidney): 4.79 ugequiv
Radiolabel recovery (Ovary [19]): 0.09 ugequiv
Radiolabel recovery [20]: 323.3 ugequiv
SMILES: CCN(CC)CCNC(=O)c1c(C)[nH]c(/[14CH]=C2\C(=O)Nc3ccc(F)cc32)c1C.O=C(O)C[C@H](O)C(=O)O
